From ChEMBL document CHEMBL1123924, “Structure-activity studies of antagonists of luteinizing hormone-releasing hormone with emphasis on the amino-terminal region” (1987) come the findings set out here.

Format in all cases: functional
Test [1] is filed under the species Rattus norvegicus. Kind of test: Antiovulatory activity was expressed as the percentage of 12 rats blocked at a dose 0.5 ug. The note with it: in the assay text read “14 rats” for “12 rats”. The essentials:
(§1)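 Sprague-Dawley rats given peptide by subcutaneous injection at noon on the day of proestrus, in 40% propane-1,2-diol–0.9% saline vehicle. Oviducts examined for ova the following day.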

For test [2], the species on record is Rattus norvegicus. The test is described as follows: Antiovulatory activity was expressed as the percentage of 9 rats blocked at a dose 1 ug. In a few lines:
as §1

The species entered for test [3] is Rattus norvegicus. Kind of test: Antiovulatory activity was expressed as the percentage of 9 rats blocked at a dose 0.5 ug. In a few lines: as §1
The species named for test [4] is Rattus norvegicus. The test is described as follows: Antiovulatory activity was expressed as the percentage of 13 rats blocked at a dose 1 ug. In a few lines: as §1

Residues, ends and D or L forms follow the SMILES beside them.

In turn, `CC(=O)N[C@H](Cc1ccc2ccccc2c1)C(=O)N[C@H](Cc1ccc(Cl)cc1)C(=O)N[C@H](Cc1ccc(O)cc1)C(=O)N[C@@H](CO)C(=O)N[C@@H](Cc1ccc(O)cc1)C(=O)N[C@H](CCCN=C(N)N)C(=O)N[C@@H](Cc1ccccc1)C(=O)N[C@@H](CCCN=C(N)N)C(=O)N1CCC[C@H]1C(=O)N[C@H](C)C(N)=O` returned an Antiovulatory activity in the test filed under Rattus norvegicus [1] of 86%.
`CC(=O)N[C@H](Cc1ccc2ccccc2c1)C(=O)N[C@H](Cc1ccccc1)C(=O)N[C@H](Cc1ccccc1)C(=O)N[C@@H](CO)C(=O)N[C@@H](Cc1ccc(O)cc1)C(=O)N[C@H](CCCN=C(N)N)C(=O)N[C@@H](Cc1ccccc1)C(=O)N[C@@H](CCCN=C(N)N)C(=O)N1CCC[C@H]1C(=O)N[C@H](C)C(N)=O` (HELM PEPTIDE1{[ac].[O=C([C@@H](Cc1ccc2ccccc2c1)N[*:1])[*:2]].[dF].[dF].S.Y.[dR].F.R.P.[dA].[am]}$$$$V2.0): the Antiovulatory activity in the test filed under Rattus norvegicus [2] amounted to 100%; in the test filed under Rattus norvegicus [3], 56%.
`CC(=O)N[C@H](Cc1ccc2ccccc2c1)C(=O)N[C@H](Cc1ccc(Cl)cc1)C(=O)N[C@H](Cc1c[nH]c2ccccc12)C(=O)N[C@@H](CO)C(=O)N[C@@H](Cc1ccc(O)cc1)C(=O)N[C@H](CCCN=C(N)N)C(=O)N[C@@H](CC(C)C)C(=O)N[C@@H](CCCN=C(N)N)C(=O)N1CCC[C@H]1C(=O)N[C@H](C)C(N)=O` (HELM PEPTIDE1{[ac].[O=C([C@@H](Cc1ccc2ccccc2c1)N[*:1])[*:2]].[O=C([C@@H](Cc1ccc(Cl)cc1)N[*:1])[*:2]].[dW].S.Y.[dR].L.R.P.[dA].[am]}$$$$V2.0): the Antiovulatory activity in the test listed under Rattus norvegicus [4] is 77%.
